# According to ChEMBL document CHEMBL4513216, “Probing the Open Global Health Chemical Diversity Library for Multistage-Active Starting Points for Next-Generation Antimalarials” (ACS Infect Dis, 2020):
# Test: Toxicity liver stage against HepG2, at 10uM
# Assay type: cell-based
# Parameters: test concentration 10 uM, cell line HepG2-A16-CD81EGFP
# Conditions: human, HepG2-A16-CD81EGFP cells; read-out: INHIBITION
# Summary of the method: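 Uninfected HepG2-A16-CD81EGFP cells, 3 × 10^3 per well, 1536-well, plated on prespotted compound at 10 μM final, parasite-free screening media added to match infected plates; puromycin 10 μM positive, DMSO 0.5% negative; run in parallel with 48 h PbLuc assay at 37 °C, 5% CO2; viability by CellTiter-Glo luminescence, normalized to controls.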
smiles,measurement,value
N#Cc1cccnc1N1CCN(C(=O)c2cccs2)CC1,cytotoxicity at 10 µM,10.4%
O=C(N1CCCCC1)N1CCN(CC(O)c2ccc(F)cc2)CC1 (stereo not drawn),cytotoxicity at 10 µM,-8.85%
OC[C@@H]1CN2CCN(c3ccccn3)C[C@@H]2[C@H]1c1ccccc1,cytotoxicity at 10 µM,-2.41%
CNC(=O)[C@@H]1[C@H]2CN(Cc3ccoc3)CCN2C[C@H]1c1ccccc1,cytotoxicity at 10 µM,4.06%
CC(C)(C)OC(=O)N1CC(=O)N(CCc2ccccc2)CC(O)C1 (stereo not drawn),cytotoxicity at 10 µM,-12.9%
COc1ccc(NC(=O)Cn2nc(C)c(C(C)=O)c2C)cc1,cytotoxicity at 10 µM,-3.66%
COc1ccc(C(=O)NCc2ccco2)nn1,cytotoxicity at 10 µM,-2.14%
CCNC(=O)c1cc2n(n1)CCCO2,cytotoxicity at 10 µM,1.25%
O=C(NCC(O)c1ccoc1)Nc1c(F)cccc1F (stereo not drawn),cytotoxicity at 10 µM,-5.86%
CC(=O)N1CC2(CCN(C(=O)c3cccc4[nH]ccc34)CC2)C1,cytotoxicity at 10 µM,-138%
CS(=O)(=O)N1CC(c2nc[nH]n2)c2cc(C(=O)NC3CC3)ccc21 (stereo not drawn),cytotoxicity at 10 µM,-158%
COCCO[C@H]1CCN(Cc2cnn(C)c2)[C@H]1Cc1cccnc1,cytotoxicity at 10 µM,0.793%
O=C(Cn1cc(C(=O)O)ccc1=O)Nc1cc(F)ccc1F,cytotoxicity at 10 µM,0.687%
CC(C)n1ncc2c1NC(=O)CC2c1ccccc1Cl (stereo not drawn),cytotoxicity at 10 µM,33.5%
Cn1c(=O)[nH]c(=O)n2c(CC(=O)Nc3c(Cl)cccc3Cl)cnc12,cytotoxicity at 10 µM,8.52%
O=C(Cc1c(F)cccc1F)N1CCN(CC(=O)N2CCCC2)CC1,cytotoxicity at 10 µM,4.57%
CCc1c(C)nc2n(c1=O)CC(C(=O)Nc1nc3c(s1)CCCC3)CS2 (stereo not drawn),cytotoxicity at 10 µM,2.17%
COCCN(Cc1ccoc1)C(=O)c1cccnc1SC,cytotoxicity at 10 µM,12.4%
O=C(Cn1cc(C(=O)O)ccc1=O)Nc1ccc(Cl)cc1F,cytotoxicity at 10 µM,-6.94%
CCS(=O)(=O)N1CCC2(CC(=O)N(c3cccc(C)c3)C2)C1 (stereo not drawn),cytotoxicity at 10 µM,-7.79%
CCc1noc(C2CCCCN2C(=O)c2cccs2)n1 (stereo not drawn),cytotoxicity at 10 µM,6.5%
CCn1ncc(NC(=O)CCn2ncc3c(Cl)cccc32)c1C,cytotoxicity at 10 µM,7.74%
CNC(=O)C1CN(C(=O)c2cccnc2)CCN(S(C)(=O)=O)C1 (stereo not drawn),cytotoxicity at 10 µM,1.45%
CN1CCCCC1CC(=O)Nc1ccc2ncn(C)c2c1 (stereo not drawn),cytotoxicity at 10 µM,4.18%
O=S(=O)(Nc1ccc(N2CCOCC2)cn1)c1ccc(F)cc1,cytotoxicity at 10 µM,-6.64%
Cc1ccc2nc(CN(Cc3ccc(C#N)cc3)C(C)C)cc(=O)n2c1,cytotoxicity at 10 µM,21.1%
Cc1sc(NC(=O)CN(C)CCOc2cccc(F)c2)c(C)c1C,cytotoxicity at 10 µM,4.21%
COCCN(Cc1ccccn1)C(=O)Nc1cccnc1-n1cccn1,cytotoxicity at 10 µM,1.06%
CCc1noc(C)c1C(=O)N1CCN(c2nc(C)cc(OC)n2)CC1,cytotoxicity at 10 µM,-13.8%
CCN1CC(C(=O)NC(C)(C)C)CC1=O (stereo not drawn),cytotoxicity at 10 µM,-2.91%
CC(C)(C)c1cc(NC(=O)CN2CCCC2Cn2cncn2)on1 (stereo not drawn),cytotoxicity at 10 µM,5.91%
Cc1cc(C(C)NC(=O)CCN2C(=O)c3ccccc3C2=O)c(C)o1 (stereo not drawn),cytotoxicity at 10 µM,-7.82%
CCN(C(=O)CCc1ccccc1)C1CC(=O)NC1=O (stereo not drawn),cytotoxicity at 10 µM,-7.32%
CCOc1cc(NC(=O)NCCn2cnnc2CC)ccc1C,cytotoxicity at 10 µM,-7.37%
Cc1ccc(C)c(CN(C)Cc2nnc3ccccn23)c1,cytotoxicity at 10 µM,-10.5%
Cc1csc(C2(NCC(O)COC(C)C)CCCC2)n1 (stereo not drawn),cytotoxicity at 10 µM,4.53%
CCN(CC)CC(=O)NCCc1csc(N2CCCC2)n1,cytotoxicity at 10 µM,8.55%
c1cc(CNCc2ccnc(N3CCOCC3)c2)c2c(c1)OCCO2,cytotoxicity at 10 µM,-4.66%
CN(CC1CCCCO1)C(=O)c1ccnc(OC2CCC2)c1 (stereo not drawn),cytotoxicity at 10 µM,-7.63%
CC(C)c1nc(C(=O)N2CCOCC2CC(=O)c2ccco2)c[nH]1 (stereo not drawn),cytotoxicity at 10 µM,0.769%
Cc1cnc(CNC(=O)[C@@]23CCO[C@@H]2CCN(c2ncccn2)C3)cn1,cytotoxicity at 10 µM,-100%
CC(C)N(Cc1ccc(C(F)(F)F)nc1)Cc1cnn(C)c1,cytotoxicity at 10 µM,1.36%
COc1ncc(-c2ccc(C(N)=O)cc2)c(OC)n1,cytotoxicity at 10 µM,-5.9%
CN(C)Cc1ccc(C2CCCCN2C(=O)c2ncccc2O)cc1 (stereo not drawn),cytotoxicity at 10 µM,-6.59%
CSCc1nc(CNC(=O)C2CCCN(C(=O)N(C)C)C2)cs1 (stereo not drawn),cytotoxicity at 10 µM,-3.99%
CC(C)N1CCC(C(=O)N2CCC(C(O)c3nccn3C)CC2)CC1 (stereo not drawn),cytotoxicity at 10 µM,-2.7%
CCOc1cc(Cl)c(CN2CCC3(CCCNC3=O)C2)cc1OC (stereo not drawn),cytotoxicity at 10 µM,10.6%
O=C1O[C@@H]2CN(c3cnccn3)C[C@@H]2N1CCCc1ccc(F)cc1,cytotoxicity at 10 µM,-3.94%
O=C(Cn1ccnc1)N(CCO)CCSc1ccc(Cl)cc1,cytotoxicity at 10 µM,4.38%
O=C(NCCN1CCCCC1)c1cccc(Cl)c1Cl,cytotoxicity at 10 µM,6.04%
CC(=O)N(C)C1CCN(c2ncc3c(n2)CCN3c2ccccc2)C1 (stereo not drawn),cytotoxicity at 10 µM,-9.62%
COCC1CCN(C(=O)c2cccc(S(=O)(=O)NC3CCCC3)c2)C1 (stereo not drawn),cytotoxicity at 10 µM,10.8%
COc1cc(C)c(CN2CCC3(CC2)C(C(=O)O)CC(=O)N3C)cc1C (stereo not drawn),cytotoxicity at 10 µM,-8.58%
COCC(=O)N1CCC(c2cc(C(F)(F)F)n3ccnc3n2)CC1,cytotoxicity at 10 µM,1.44%
CC(=O)NCCNC(=O)CN1CCOC(Cn2cccn2)C1 (stereo not drawn),cytotoxicity at 10 µM,-7.6%
N#Cc1ccc(CN2CCCC2Cn2cccn2)cc1 (stereo not drawn),cytotoxicity at 10 µM,-2.96%
COc1ccc(C(O)CNC(=O)NCc2nc(C)cs2)cc1 (stereo not drawn),cytotoxicity at 10 µM,-3.54%
CCc1nc(C2CCCN(C(=O)c3cccnc3O)C2)no1 (stereo not drawn),cytotoxicity at 10 µM,-3.54%
Cc1cc(CN2CCCC2Cn2cccn2)no1 (stereo not drawn),cytotoxicity at 10 µM,-4.36%
N#Cc1cn(C2CC2)c(=O)n(CC(O)c2ccc(Cl)cc2)c1=O (stereo not drawn),cytotoxicity at 10 µM,-5.78%
Cc1cc(C)c(CNC(=O)N2CCN(c3ccccn3)CC2)c(=O)[nH]1,cytotoxicity at 10 µM,-9.95%
COc1c(CNCc2ccnc(N(C)C)c2)c(C(C)C)nn1C,cytotoxicity at 10 µM,-6.3%
Cn1cc(C2CCCN2C(=O)CCCc2cccs2)cn1 (stereo not drawn),cytotoxicity at 10 µM,-2.12%
Cn1cnnc1C1CCN(C(=O)c2cc3c(s2)CCC3)CC1,cytotoxicity at 10 µM,-10%
CC(=O)c1cccc(OCC(=O)NS(=O)(=O)c2ccc(Br)s2)c1,cytotoxicity at 10 µM,-19.4%
Cc1cc(CN(C)C(=O)c2ccc(N(C)C)nc2)no1,cytotoxicity at 10 µM,-5.4%
COc1ccccc1N1CCN(C(=O)NC(C)c2nncn2C)CC1 (stereo not drawn),cytotoxicity at 10 µM,-4.23%
Cc1cnn(CC2CCCN2Cc2noc(C)n2)c1 (stereo not drawn),cytotoxicity at 10 µM,0.742%
CCc1ccc(NS(=O)(=O)c2cc3c(c(C(=O)O)c2)OCCO3)cc1,cytotoxicity at 10 µM,-13.9%
Cn1ccnc1COc1ccc(CO)cc1,cytotoxicity at 10 µM,-5.05%
Cn1ccnc1CN1CCN(CC(O)c2ccc(F)c(F)c2)CC1 (stereo not drawn),cytotoxicity at 10 µM,-12.9%
CCn1ccnc1CNCC1CCCN1c1cc(NC)ncn1 (stereo not drawn),cytotoxicity at 10 µM,3.37%
OC(CNCCn1cccn1)c1ccc(F)c(F)c1 (stereo not drawn),cytotoxicity at 10 µM,2.05%
CC(OCC1CC1)C(=O)N1CCCN(Cc2nccn2C)CC1 (stereo not drawn),cytotoxicity at 10 µM,2.48%
c1ccc(Cn2ccnc2CN2CCOC(Cn3cccn3)C2)cc1 (stereo not drawn),cytotoxicity at 10 µM,-3.78%
COc1ccccc1CC1CCCN(CCC#N)C1 (stereo not drawn),cytotoxicity at 10 µM,1.73%
COc1ccccc1C(=O)N1CCNCC1C(N)=O (stereo not drawn),cytotoxicity at 10 µM,1.96%
Cn1cc(CN2CCC(F)(F)C3(CCN(c4ncccn4)C3)C2)cn1 (stereo not drawn),cytotoxicity at 10 µM,-0.58%
Cn1nc(C#N)c2c1CN(C(=O)c1cccnc1)CCC2,cytotoxicity at 10 µM,2.22%
O=C(c1cccnc1)N1Cc2nccn2CC(COc2cccnc2)C1 (stereo not drawn),cytotoxicity at 10 µM,4.01%
CCS(=O)(=O)N1Cc2ncn(CC3CC3)c2C(COCC2CC2)C1 (stereo not drawn),cytotoxicity at 10 µM,0.822%
CC(C)CS(=O)(=O)N1C[C@@H]2C[C@H](C(=O)NCc3ccccc3)[C@H](C1)O2,cytotoxicity at 10 µM,8.24%
O=c1[nH]c2cn(-c3ccc(F)cc3)c(=O)n2n1Cc1cccc(Cl)c1,cytotoxicity at 10 µM,6.59%
